Source: PubChem BioAssay
AHR activator: human AHR activation; AHR-responsive luciferase reporter cells, luminescence; activation, % at 5 µM; AID 2796; 320,000 compounds, 2.5% hits; in the data active = activation above about 47%;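 also: 0% = vehicle wells and 100% = reference agonist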
SR-BI uptake up: SR-BI HDL lipid transfer activation. CHO ldlA[mSR-BI] cells, DiI-HDL uptake fluorescence, 3 h; 100 = double the neutral-control signal. activation, % at 12.5 µM. 320,000 compounds, 0.096% hits;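 active = mean replicate activation of at least 60% and every replicate at or above 60%; inconclusive = mean or all-replicate condition met, but not both; inactive = mean below 60% and not all replicates reaching 60%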;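 also: 0% = median plate neutral-control signal and 100% = twice that signal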
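Test system: SR-BI-overexpressing, LDLR-lacking CHO cells; Also added: labelled HDL, 10 µg/mL; Measured by: bottom-read cell fluorescence after medium removal, ex 550/em 595 nm; Timing: 3 h uptake period with compound, 37 °C; Buffer or medium: F12, 0.5% BSA, 25 mM HEPES; Doses: single compound concentration, delivered by pin transfer.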
SR-BI DiI inh: blocks mouse SR-BI lipid uptake from DiI-HDL; ldlA[mSR-BI] CHO cells, DiI-HDL uptake fluorescence, 3 h; 320,000 compounds, 0.96% hits; inhibition, % at 12.5 µM; Q61009;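 active = mean replicate inhibition of at least 70% and a set share of replicates each scoring 70 or more; inconclusive = meets just one of the two criteria; inactive = fails both criteria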;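 also: 0% = median of neutral control wells and 100% = median of positive control wells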
FXN GAA850 act: frataxin GAA850 promoter activation. 360,000 compounds, 0.56% hits. HEK293 lucGAA850 FXN promoter luciferase reporter, 24 h; percent of 10 µM SAHA response. AID 540364. activation, % at 6 µM;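 active = activation above the average of all compounds screened plus 3 SD, cutoff fixed separately per campaign, cut at about 7.5% in these data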;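 also: 0% = DMSO wells and 100% = 10 µM SAHA wells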
ABCB6 inh MLPCN: blocks the human ABCB6 transporter. fluorescence ratio to DMSO, % at 10 µM. K562-ABCB6 porphyrin accumulation, flow cytometry, 1 h; stronger effect = lower value. 360,000 compounds, 0.19% hits;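 active = fluorescence ratio to DMSO below 75%, the collection mean minus 3 SD; inconclusive = too few cells collected in the well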;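 also: signal is porphyrin accumulated inside mitochondria; 100% equals median channel fluorescence of DMSO control wells; lower ratio means ABCB6 inhibition with less porphyrin fluorescence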
Target sequence (Q9NP58 whole entry, looked up): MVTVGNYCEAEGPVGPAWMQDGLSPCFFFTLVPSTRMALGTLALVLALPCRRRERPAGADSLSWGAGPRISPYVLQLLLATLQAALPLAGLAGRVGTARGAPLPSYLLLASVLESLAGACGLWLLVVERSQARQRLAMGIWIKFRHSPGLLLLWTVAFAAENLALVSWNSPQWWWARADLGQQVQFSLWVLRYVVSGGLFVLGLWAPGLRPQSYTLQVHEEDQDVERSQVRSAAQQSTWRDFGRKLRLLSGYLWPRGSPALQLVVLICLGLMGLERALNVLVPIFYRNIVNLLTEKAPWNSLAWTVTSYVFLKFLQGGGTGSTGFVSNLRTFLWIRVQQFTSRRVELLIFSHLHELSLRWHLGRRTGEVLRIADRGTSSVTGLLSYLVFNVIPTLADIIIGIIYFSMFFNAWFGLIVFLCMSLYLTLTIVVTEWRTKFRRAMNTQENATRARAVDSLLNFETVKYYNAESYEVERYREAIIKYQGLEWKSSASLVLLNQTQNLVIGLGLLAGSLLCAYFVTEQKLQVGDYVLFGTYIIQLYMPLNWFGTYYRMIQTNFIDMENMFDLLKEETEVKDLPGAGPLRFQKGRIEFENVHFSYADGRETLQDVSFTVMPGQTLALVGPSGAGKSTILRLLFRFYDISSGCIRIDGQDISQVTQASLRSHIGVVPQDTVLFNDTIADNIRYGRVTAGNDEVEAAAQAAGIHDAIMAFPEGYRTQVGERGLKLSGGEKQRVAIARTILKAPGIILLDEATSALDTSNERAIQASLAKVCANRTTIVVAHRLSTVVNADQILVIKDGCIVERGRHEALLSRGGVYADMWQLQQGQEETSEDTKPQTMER
HIF activator: HIF pathway transcriptional activation. U2OS HRE-luciferase reporter, luminescence; normalized: DMSO 0%, desferrioxamine 100%. activation, % at 7.5 µM (by protocol). 300,000 compounds, 0.32% hits. AID 1910;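 active = mean activation of at least 10% of the iron chelator positive control signal, with at least half of replicates also reaching 10%; inconclusive = mean and replicate majority disagree about reaching 10%; inactive = mean and most replicates under 10%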
GAA30 FXN cntr: activates GAA30 frataxin promoter, counter-screen for GAA850 activators | shares compounds with FXN GAA850 act | HEK293 lucGAA30 FXN promoter luciferase, 24 h; DMSO = 0%, 5 µM ipriflavone = 100% | 1,900 compounds, 66% hits | AID 588350 | activation, % at 6 µM;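 active = mean activation above the mean of solvent-only control wells plus 3 SD, cut at about 22% in these data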;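 also: counterscreen of GAA850 promoter hits where activity marks nonselective or luminescence artifacts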
GAA850 confirm: GAA850 FXN promoter activation confirmation. shares compounds with FXN GAA850 act. HEK293 lucGAA850 FXN promoter luciferase reporter, 24 h; 100% = activation by SAHA. 1,900 compounds, 86% hits. activation, % at 6 µM;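 active = mean activation above a set limit taken from the primary screen, cut at about 8% in these data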;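 also: 0% = DMSO wells and 100% = 10 µM SAHA wells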
* hit, by the source's call; ? = inconclusive; nt = no result shown. Rows were chosen to be rich in hits. Some 3.9% of all compounds tested hit in one or more screens of this group.

SMILES	AHR activator	SR-BI uptake up	SR-BI DiI inh	FXN GAA850 act	ABCB6 inh MLPCN	HIF activator	GAA30 FXN cntr	GAA850 confirm
Cc1cc(NC(=O)c2ccc(F)cc2)n(-c2ccccc2)n1	4	-13	13	2	106	0	nt	nt
CCOc1ccccc1C(=O)N/N=C/c1c[nH]c2ccccc12	31	-20	20	8.2*	97	0	27*	8.9*
CC(C)(C)c1ccc(S(=O)(=O)NC(=O)C2(C)CCN2C(=O)Cc2ccccc2Cl)cc1 (centres undefined)	nt	nt	nt	3	85	nt	nt	nt
CC1(C(=O)Nc2nc3ccccc3s2)CC1(Br)Br (centres undefined)	nt	6	-6	11*	101	-10	103*	36*
COc1ccc(-c2nc(NC(=O)Cn3ccc(C(F)(F)F)n3)sc2C)cc1	4	-40	40	-4	103	0	nt	nt
COc1ccc(/C=N/Nc2cc(C)nc(N3CCOCC3)n2)cc1	7	-44	44	5	104	2	nt	nt
CCOC(=O)c1c(-c2ccc(F)cc2)csc1NC(=O)CN1C(=O)NC2(CCCCC2C)C1=O (centres undefined)	11	-28	28	13*	99	1	9	18*
C/C(=N\NC(=O)COc1ccc(C(C)(C)C)cc1)c1ccc(-n2ccnc2)cc1	73*	-51	51	8.5*	90	1	94*	22*
C=CCn1c(Cc2ccccc2)nnc1SCc1nc2ccccc2c(=O)[nH]1	2	-3	3	0	99	0	nt	nt
O=C(Nc1ccccc1-c1ccccc1)c1cnccn1	-1	-19	19	9.0*	94	1	41*	22*
COc1ccc(C2C=C(C34CC5CC(CC(C5)C3)C4)NC(=S)N2)cc1OC (centres undefined)	-2	-50	50	7.7*	98	-1	10	11*
CCOC(=O)Cn1c(=O)cc(C)c2cccc(C)c21	0	-11	11	0	99	0	nt	nt
CCc1nnc(N/N=C/c2ccccc2F)n1N	31	8	-8	2	95	-7	nt	nt
CN(C)C(=S)N=c1ssc(=S)n1Cc1cccnc1	nt	0	0	12*	177	nt	1	12*
COc1ccc(CN(C)C(=O)Cn2cnc(C(=O)Nc3ccc(C)c(C)c3)n2)cc1OC	nt	6	-6	0	96	nt	nt	nt
Clc1ccccc1-c1ncc2ccccn12	6	2	-2	2	103	3	nt	nt
Cc1ccc(NC(=O)c2cc(-c3cc(Cl)ccc3C)n[nH]2)cc1NS(C)(=O)=O	nt	nt	nt	-4	77	nt	nt	nt
OC1(C#CCN2CCOCC2)CCCCC1	-3	7	-7	2	102	0	nt	nt
CCOC(=O)c1c(C)nc(-c2ccccc2)nc1N	31	13	-13	8.0*	97	3	131*	39*
Cc1nn(-c2ccccc2)c(Cl)c1/C=N/NC(=O)c1ccnn1C	5	-3	3	7.7*	98	4	116*	42*
C=CCOC(=O)C1C(=O)CC(C)(O)C(C(=O)OCC=C)C1c1ccc(OC)cc1 (centres undefined)	-1	5	-5	4	98	0	nt	nt
COc1ccc2c(CC(=O)Nc3ncc(C)s3)coc2c1	30	-12	12	8.7*	90	2	91*	55*
CCOC(=O)C(=O)C1=C(N2CCOCC2)/C(=C\c2ccc(F)cc2)CC1	10	-63	63	7.6*	103	0	18	9.0*
COc1ccccc1OCCn1cc(C=O)c2ccccc21	nt	-19	19	-1	88	-1	nt	nt
COc1ccc(-c2ccc(C#N)c(SCC(=O)Nc3sc4c(c3C#N)CCC4)n2)cc1	11	nt	nt	0	90	-1	nt	nt
SMILES	AHR activator	SR-BI uptake up	SR-BI DiI inh	FXN GAA850 act	ABCB6 inh MLPCN	HIF activator	GAA30 FXN cntr	GAA850 confirm
Cc1nnc(NC(=O)CSc2nnnn2Cc2ccccc2)s1	6	15	-15	-1	103	0	nt	nt
O=C(Nc1ccc2c(c1)OCCO2)c1ccccc1	3	1	-1	2	96	1	nt	nt
Cc1cc(C)c2c(N)c3cccc(C)c3nc2n1	69*	-16	16	8.0*	104	nt	12	143*
CCOc1ccc(NC(=O)CN(C)C(=O)c2cc(-c3ccc(OC)cc3)nc3ccccc23)cc1OCC	5	-40	40	-7	94	0	nt	nt
CCN(CC)S(=O)(=O)c1ccc(Cl)c(C(=O)NCc2ccccc2Cl)c1	0	-24	24	-3	105	0	nt	nt
COc1cc(/C=N/Nc2nc3ccccc3[nH]2)cc(Br)c1OCC(=O)N(C)C	32	-9	9	-3	98	0	nt	nt
CCC(O)(CC)C(=O)NN(C(=O)Nc1csc2c1CCCC2)c1ccccc1	27	-27	27	9.4*	100	0	7	3
Oc1cccc(/C=N/N=C/c2cccc(O)c2O)c1O	0	9	-9	8.9*	106	4	37*	18*
Cc1ccc(NC(=O)Cn2c(=O)n(CCCC(=O)NCc3ccco3)c(=O)c3ccccc32)cc1	-3	-5	5	2	95	3	nt	nt
CC(=Nc1ccc(Br)cc1)c1sc2ccccc2c1O	25	nt	nt	7.9*	104	3	116*	36*
Brc1ccc(/C=N/Nc2ccccn2)cc1	9	-2	2	9.5*	95	2	105*	39*
C#CCOCCOCCOCCNc1nc(N2CCN(C(=O)Cn3cc(CCCCN)nn3)CC2)nc(N2CCN(C(=O)[C@H](CCCCN)n3cc(CCCC)nn3)CC2)n1	0	20	-20	1	101	nt	nt	nt
COc1cc2c(cc1NC(=S)Nc1ccccc1C)oc1ccccc12	19	-57	57	3	107	-21	nt	nt
Clc1ccc2c(c1)-c1ccccc1C1=NCCN12	nt	nt	nt	33*	97	nt	-1	139*
Clc1ccccc1Cn1nnc(-c2ccccc2)n1	41	7	-7	2	94	2	nt	nt
CCOc1ccc2cc(C#N)c(SCC(=O)N3CCOCC3)nc2c1	11	23	-23	9.7*	103	7	133*	46*
COc1ccc(N2Cc3ccc(OC)c(OC)c3C2=O)cc1	-6	4	-4	8.5*	96	2	100*	28*
O=C(Cc1cccs1)NCc1ccc2c(c1)OCO2	1	17	-17	6	100	2	nt	nt
